This passage reports Ki, Activity and EC50 results from ChEMBL document CHEMBL1133602, “A study of the relationship between biological activity and prolyl amide isomer geometry in oxytocin using 5-tert-butylproline to augment the Cys(6)-Pro(7) amide cis-isomer population” (J Med Chem, 2000).

Each structure is given as a SMILES string. Numbered stars: 1 amine (or outer) side, 2 acyl side, 3 side chain; on linkers, the order of the positions; unused ones are H or OH. Bridge positions count the residues as written; N and C are the ends. Square brackets hold non-standard residues; d marks the D form. Peptide text beside a SMILES is read from it. X3 = CC(C)(C)[C@H]1CC[C@@H](C(=O)[*:2])N1[*:1]; X1 = CC(C)(C)C1CC[C@@H](C(=O)[*:2])N1[*:1]; Mpa = O=C(O)CCS

A word on the Ki: it is the equilibrium dissociation constant of an inhibitor or competing ligand from its target. A lower Ki goes with higher affinity. A word on the EC50: it is the concentration that produces a half-maximal response.

In one test the target is T1, Oxytocin receptor (Rattus norvegicus, UniProt P70536).
T1 sequence (P70536 whole entry): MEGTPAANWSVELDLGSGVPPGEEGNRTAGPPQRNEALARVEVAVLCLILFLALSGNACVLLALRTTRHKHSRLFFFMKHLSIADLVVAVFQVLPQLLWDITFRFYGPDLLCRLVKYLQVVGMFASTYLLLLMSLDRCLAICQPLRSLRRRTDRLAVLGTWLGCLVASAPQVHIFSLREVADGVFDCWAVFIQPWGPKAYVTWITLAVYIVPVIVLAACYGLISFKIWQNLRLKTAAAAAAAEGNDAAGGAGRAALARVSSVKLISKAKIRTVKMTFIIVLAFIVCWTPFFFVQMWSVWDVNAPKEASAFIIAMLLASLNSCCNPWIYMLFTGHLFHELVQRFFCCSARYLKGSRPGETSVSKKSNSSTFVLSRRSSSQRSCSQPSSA
Briefly: Binding affinity against oxytocin receptor. The method in brief: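 Crude rat uterine membrane fraction incubated with [3H]oxytocin (2 nM) plus peptide at 0.1-10000 nM, 30 min at 35 °C. Buffer was 50 mM HEPES pH 7.6 with 10 mM MnCl2 and 1 mg/mL bovine serum albumin. Bound and free separated by rapid filtration.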

For test [1], the species on record is Rattus norvegicus. Put plainly: In Vitro evaluation for the uterotonic activity in rat in the presence of 1 mM of Magnesium. It counts as functional. The method in brief:
(§1)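 Isolated uterus from rats estrogenized 24-48 h beforehand, in Munsick solution without magnesium or with 1 mM Mg2+, oxytocin as standard. Single doses given in random order with bath changed after each response and at least 5 min between doses; cumulative doubling doses given at 1-min intervals. IU/mg from threshold doses against standard, EC50 from the curves. Uteri from 3-5 rats.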

Test [2] is filed under the species Rattus norvegicus. Briefly: In Vitro evaluation for the uterotonic activity in rat in the absence of Magnesium. The test is classed as functional. The method in brief:
as §1

Test [3] is filed under the species Rattus norvegicus. Briefly: Compound was evaluated for the pressor activity. It counts as functional. The method in brief: (§2)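 Male rats (220-260 g) under urethane, pretreated with phenoxybenzamine in two doses. Femoral vein cannulated for dosing and carotid artery for blood pressure. After about 30 min stabilization, i.v. bolus doses of standard or analogue given in random order. Standard curve spanned 2 × 10-5 - 2 × 10-4 mg/kg. Activity set against the standard, 3-4 animals per analogue.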

For test [4], the species on record is Rattus norvegicus. Put plainly: Effective concentration in rat in the absence of Magnesium. The test is classed as functional, organism-based. The method in brief: (§3)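 Isolated uterus from estrogen-primed rats (24-48 h) in Munsick solution, either without magnesium or with 1 mM Mg2+. Antagonist added 1 min before a standard oxytocin dose. EC50 is the concentration that cuts the response to a 2x agonist dose down to that of dose x; pA2 is its negative log. Uteri from 3-5 rats.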

The species named for test [5] is Rattus norvegicus. Briefly: Effective concentration in rat in the presence of 1 mM of Magnesium. It counts as functional, organism-based. The method in brief:
as §3

The species named for test [6] is Rattus norvegicus. Briefly: Compound was evaluated for the pressor activity in rat. The test is classed as functional. The method in brief: as §2

On Oxytocin receptor, `CC[C@H](C)[C@@H]1NC(=O)[C@H](Cc2ccc(O)cc2)NC(=O)CCSSC[C@@H](C(=O)N2CCC[C@H]2C(=O)N[C@@H](CC(C)C)C(=O)NCC(N)=O)NC(=O)[C@H](CC(N)=O)NC(=O)[C@H](CCC(N)=O)NC1=O` [DEMOXYTOCIN] returned a Ki of 3.2 nM. Moreover, the Activity worked out at 760 IU mg-1 in the test listed under Rattus norvegicus [1], 837 IU mg-1 in the test filed under Rattus norvegicus [2] and 1.5 IU/mg in the test listed under Rattus norvegicus [3].
As to `CC[C@H](C)[C@@H]1NC(=O)[C@H](Cc2ccc(O)cc2)NC(=O)[C@@H](N)CSSC[C@@H](C(=O)N2[C@H](C(=O)N[C@@H](CC(C)C)C(=O)NCC(N)=O)CC[C@@H]2C(C)(C)C)NC(=O)[C@H](CC(N)=O)NC(=O)[C@H](CCC(N)=O)NC1=O` (H-CYIQNC[X3]LG-NH2; disulfide 1-6) [listing 1 of 2 here], at Oxytocin receptor, the affinity, expressed as Ki, was 1430 nM. The concentration for a half-maximal effect (EC50) in the test listed under Rattus norvegicus [4] stood at 150 nM; in the test listed under Rattus norvegicus [5], 450 nM.
As for `CC[C@H](C)[C@@H]1NC(=O)[C@H](Cc2ccc(O)cc2)NC(=O)CCSSC[C@@H](C(=O)N2C(C(C)(C)C)CC[C@H]2C(=O)N[C@@H](CC(C)C)C(=O)NCC(N)=O)NC(=O)[C@H](CC(N)=O)NC(=O)[C@H](CCC(N)=O)NC1=O` (stereo partly specified) ([Mpa]YIQNC[X1]LG-NH2; disulfide 1-6), affinity at Oxytocin receptor was put at a Ki of 240 nM. Also, the figures for the Activity in the test listed under Rattus norvegicus [1], in the test filed under Rattus norvegicus [6] and in the test listed under Rattus norvegicus [2] were 3 IU mg-1, 0 IU/mg and 6.1 IU mg-1, respectively. The EC50 in the test listed under Rattus norvegicus [4] was 50 nM; in the test listed under Rattus norvegicus [5], 75 nM.
On to `CC[C@H](C)[C@@H]1NC(=O)[C@H](Cc2ccc(O)cc2)NC(=O)[C@@H](N)CSSC[C@@H](C(=O)N2[C@H](C(=O)N[C@@H](CC(C)C)C(=O)NCC(N)=O)CC[C@@H]2C(C)(C)C)NC(=O)[C@H](CC(N)=O)NC(=O)[C@H](CCC(N)=O)NC1=O` (H-CYIQNC[X3]LG-NH2; disulfide 1-6) [listing 2 of 2 here], for which the Activity was 0.5 IU mg-1 in the test listed under Rattus norvegicus [1], 0 IU/mg in the test listed under Rattus norvegicus [6] and 1.8 IU mg-1 in the test listed under Rattus norvegicus [2].
In the case of `CC[C@H](C)[C@@H]1NC(=O)[C@H](Cc2ccc(O)cc2)NC(=O)[C@@H](N)CSSC[C@@H](C(=O)N2CCC[C@H]2C(=O)N[C@@H](CC(C)C)C(=O)NCC(N)=O)NC(=O)[C@H](CC(N)=O)NC(=O)[C@H](CCC(N)=O)NC1=O` [OXYTOCIN], the Activity in the test filed under Rattus norvegicus [1] was found to be 450 IU mg-1; in the test filed under Rattus norvegicus [6] it was 5 IU/mg; in the test listed under Rattus norvegicus [2] it was 450 IU mg-1. For the same compound, the values for the EC50 in the test listed under Rattus norvegicus [4] and in the test filed under Rattus norvegicus [5] were 0.6 nM and 0.5 nM, respectively.
